The results in this text go back to ChEMBL document CHEMBL4808215, “Discovery of Selective Small-Molecule Inhibitors for the ENL YEATS Domain” (J Med Chem, 2021).

Broadly, the IC50 is the concentration needed to halve the response being measured.

The source made the active and inactive calls. The rule behind the calls is not given here.

Test [1] addresses YEATS domain-containing protein 4 (Homo sapiens, UniProt O95619). Description: Inhibition of human His-GAS41 YEATS domain and biotinylated H3K27ac peptide interaction by AlphaScreen assay. The essentials:
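His-tagged YEATS domains were expressed in E. coli Rosetta-2 (DE3) pLysS and purified on Ni-NTA. Partners were biotinylated peptide on streptavidin donor and Ni2+-chelate acceptor beads: AF9 30 nM with H3K9ac, GAS41 100 nM with H3K27ac, YEATS2 100 nM with H3K27cr. Peptides at 30 nM, buffer 50 mM HEPES pH 7.4, 100 mM NaCl, 0.1% BSA, 0.05% CHAPS. Thirteen-point 3-fold series from 54 μM to 0.1 nM, 4–6 replicates, signal normalised to no-compound control, four-parameter fit.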
(Alpha assays give light when donor and acceptor beads are brought close together.)

Test [2] concerns the target T1, Protein AF-9 (Homo sapiens) (UniProt P42568).
T1 sequence (whole entry): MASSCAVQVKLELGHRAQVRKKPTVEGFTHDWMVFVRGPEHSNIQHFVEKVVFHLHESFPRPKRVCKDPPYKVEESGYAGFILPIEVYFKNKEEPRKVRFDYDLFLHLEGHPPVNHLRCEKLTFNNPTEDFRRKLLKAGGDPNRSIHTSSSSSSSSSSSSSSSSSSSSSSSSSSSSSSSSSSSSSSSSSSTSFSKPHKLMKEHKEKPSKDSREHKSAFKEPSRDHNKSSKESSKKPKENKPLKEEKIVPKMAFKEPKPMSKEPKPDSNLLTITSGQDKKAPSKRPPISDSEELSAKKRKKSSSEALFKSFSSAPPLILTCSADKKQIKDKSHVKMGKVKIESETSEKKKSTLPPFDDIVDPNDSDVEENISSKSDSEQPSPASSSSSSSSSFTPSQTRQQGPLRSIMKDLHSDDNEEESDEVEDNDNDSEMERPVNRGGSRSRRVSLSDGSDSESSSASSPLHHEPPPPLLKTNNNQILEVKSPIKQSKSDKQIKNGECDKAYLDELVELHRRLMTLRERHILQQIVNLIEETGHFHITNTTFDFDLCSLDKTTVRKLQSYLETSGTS
Nature of the test: Inhibition of human His-AF9 YEATS domain and biotinylated H3K9ac peptide interaction at 20 uM by AlphaScreen assay.

Test [3] deals with T2, Protein ENL (Homo sapiens) (UniProt Q03111).
T2 sequence (whole entry): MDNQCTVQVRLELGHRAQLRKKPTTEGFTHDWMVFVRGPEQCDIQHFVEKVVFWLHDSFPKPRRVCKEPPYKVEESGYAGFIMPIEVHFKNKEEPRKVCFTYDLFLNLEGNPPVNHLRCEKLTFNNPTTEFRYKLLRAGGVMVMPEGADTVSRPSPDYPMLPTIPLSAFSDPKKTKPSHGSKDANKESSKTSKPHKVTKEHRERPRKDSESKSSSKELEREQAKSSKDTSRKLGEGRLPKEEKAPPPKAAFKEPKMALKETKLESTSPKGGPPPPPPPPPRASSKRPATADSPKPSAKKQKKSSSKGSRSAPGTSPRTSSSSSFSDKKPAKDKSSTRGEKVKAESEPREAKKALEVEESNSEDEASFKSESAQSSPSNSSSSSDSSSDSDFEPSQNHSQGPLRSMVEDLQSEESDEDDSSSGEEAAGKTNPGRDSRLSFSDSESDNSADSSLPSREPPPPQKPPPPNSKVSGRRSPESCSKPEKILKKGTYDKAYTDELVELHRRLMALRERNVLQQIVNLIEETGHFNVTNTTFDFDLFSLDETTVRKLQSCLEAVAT
Description: Stabilization of ENL in human HeLa cells assessed as inhibition of high temperature-induced ENL protein degradation at 20 uM incubated for 5 hrs by cellular thermal shift assay. It counts as cell-based. The essentials: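 Cells (MOLM13, MV4;11 or HeLa) were treated with 20 μM compound or DMSO for 5 h, washed with PBS and resuspended in PBS with protease inhibitors, about 3 million cells per aliquot. Aliquots were heated 3 min at the indicated temperatures, then held 2 min at room temperature. Lysis was by NP40/glycerol/DTT buffer and three freeze-thaw cycles, followed by a 13,000 rpm spin at 4 °C. Soluble ENL, GAS41 or AF9 in supernatants was measured by western blot with β-actin loading control.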

The subject of test [4] is MOLM-13. Nature of the test: Growth inhibition of human MOLM13 cells at 10 uM incubated for 3 days by CellTiter-Glo luminescent cell viability assay relative to control. It counts as functional. The conditions noted are these: MOLM-13, 72 h, time 3 day, read-out: GI. The essentials: (§1)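 MOLM13 and MV4;11 were grown in RPMI-1640 + 10% FBS, U2OS in DMEM + 10% FBS. Treatment with DMSO or compound for 3 days. Viability read by CellTiter-Glo luminescence and expressed as % of DMSO-treated cells. Mean ± SEM, n = 3.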
(In general: ATP-based viability assays read luminescence as a measure of living cells.)

For test [5], the system named is MOLM-13. Nature of the test: Growth inhibition of human MOLM13 cells at 5 uM incubated for 3 days by CellTiter-Glo luminescent cell viability assay relative to control. It counts as functional. The conditions noted are these: MOLM-13, 72 h, time 3 day, read-out: GI. In short, it runs like this:
as §1

Chain of YEATS domain-containing protein 4 (O95619 whole entry, the tested form may be a part): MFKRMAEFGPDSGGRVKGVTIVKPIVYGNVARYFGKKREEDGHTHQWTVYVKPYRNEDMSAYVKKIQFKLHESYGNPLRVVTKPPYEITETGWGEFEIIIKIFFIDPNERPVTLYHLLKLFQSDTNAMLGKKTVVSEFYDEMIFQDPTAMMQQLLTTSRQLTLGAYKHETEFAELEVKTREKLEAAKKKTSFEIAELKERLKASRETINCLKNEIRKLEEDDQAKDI

On to `CN(C)Cc1ccc(CNC(=O)c2ccc3nncn3c2)cc1`, for which, in test [1], the concentration for half-maximal inhibition (IC50) is > 54 µM. Also, in test [2], the inhibition result is “Active”. Besides, the result in test [3] was Active. Moreover, in the test with MOLM-13 [4], the inhibition of growth at 10 µM amounted to 80%. Also, the inhibition of growth at 5 µM in the test with MOLM-13 [5] turned out to be 40%.
